Source: PubChem (several laboratories)
A selection: hits, their analogues and other compounds. The true share with any hit is near 2.6%.
FGF22 binding – shifts melting point of recombinant human FGF22; recombinant FGF22 thermal shift, SYPRO orange fluorescence; percent of sucrose octasulfate shift, DMSO zero; 1.5% of 340,000 active; activity (Tm shift, normalised), % at 9.99 µM;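 active = mean Tm shift, scaled 0 neutral to 100 positive control, at about 1.3% or above, every replicate too, limit read from the data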
NSD2 inh – blocks human histone methyltransferase NSD2 | O96028 | NSD2 peptide methylation, AlphaScreen, 120 min | inhibition, % at 12.5 µM | 0.54% of 310,000 active; in the data active = inhibition above about 50%
Casp6 inh – caspase-6 (human) enzyme inhibition; P55212; purified caspase-6, Z-VEID-R110 cleavage fluorescence; inhibition, % at 12.5 µM; 0.53% of 350,000 active; AID 686996;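 active = mean inhibition across replicates at least about 35%, with every replicate also reaching that limit, limit read from the data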
SIRT5 inh – sirtuin-5 (human) deacylase inhibition; inhibition, % at 15 µM; Q9NXA8; Purified SirT5, succinyl-peptide AMC, trypsin-coupled fluorescence; 1.1% of 330,000 active; in the data active = inhibition above about 15%
UCH37 DUB inh – blocks the human deubiquitinase UCH37. purified proteasome/UCH37, Ub-AMC cleavage fluorescence. inhibition, % (concentration not given with the values). 0.33% of 330,000 active. AID 588478;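 active = mean inhibition over replicate wells above about 20%, limit read from the data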
Target sequence (Q9Y5K5 whole entry, looked up): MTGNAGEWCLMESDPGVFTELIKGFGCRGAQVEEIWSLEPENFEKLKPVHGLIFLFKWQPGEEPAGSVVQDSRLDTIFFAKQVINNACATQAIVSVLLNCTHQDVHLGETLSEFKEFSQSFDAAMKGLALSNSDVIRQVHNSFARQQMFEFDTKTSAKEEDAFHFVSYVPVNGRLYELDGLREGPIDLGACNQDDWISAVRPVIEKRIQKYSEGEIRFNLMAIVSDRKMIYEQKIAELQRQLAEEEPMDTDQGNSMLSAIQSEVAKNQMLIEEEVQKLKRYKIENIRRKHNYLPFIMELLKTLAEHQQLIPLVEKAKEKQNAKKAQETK
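Material: Human UCH37 enzyme supplied as purified proteasome complex | Schedule: 30 min preincubation with enzyme, 25 min cleavage at room temperature | Detection: AMC fluorescence 355/460 nm | Measure: % inhibition of Ub-AMC cleavage fluorescence | Controls: Wells without proteasome as full block, compound-free enzyme plus substrate as uninhibited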
Each line names hits and unclear results; the compound was inactive in the other large screens; ! = not active in a repeat.

Cc1ccc(NS(=O)(=O)c2ccc(C(=O)OCC(=O)Nc3cc(C)on3)cc2)cc1	FGF22 binding 43
CCC(=NNc1ccccc1)c1cnnc(SC)n1	none (no result: FGF22 binding, NSD2 inh, Casp6 inh, SIRT5 inh)
CCCCC(CCCCl)C(=O)Nc1ccccc1 (configuration not stated)	FGF22 binding 43 (no result: NSD2 inh)
COc1ccc(CC(=O)Nc2ccc(C(C)=NNC(=O)c3ccc(OC)cc3OC)cc2)cc1	none (no result: FGF22 binding, NSD2 inh, Casp6 inh, SIRT5 inh)
COc1cc(/C=C2\SC(=S)N(Nc3ccccc3)C2=O)ccc1O	none (no result: FGF22 binding, Casp6 inh, SIRT5 inh)
COc1ccc(OC)c(NC(=O)CSc2nnnn2C)c1	FGF22 binding 43.2
CN(C)C=Nc1ncc(C(=O)OC(C)(C)C)s1	none (no result: FGF22 binding, NSD2 inh, Casp6 inh, SIRT5 inh)
COc1ccc(NS(=O)(=O)c2ccc(OCC(=O)N3CCOCC3)cc2)cc1	none (no result: FGF22 binding, Casp6 inh, SIRT5 inh)
O=C(CCCn1c(=S)[nH]c2cc3c(cc2c1=O)OCO3)NCCc1ccc(Cl)cc1	FGF22 binding 43 (no result: SIRT5 inh, UCH37 DUB inh)
COCC(=O)N(C)C[C@H]1Oc2cc(-c3ccc(C)cc3)ccc2S(=O)(=O)N([C@@H](C)CO)C[C@H]1C	none (no result: NSD2 inh, UCH37 DUB inh)
O=[N+]([O-])c1cccnc1NCc1cccs1	FGF22 binding 43
CCc1ccccc1NC(=O)CCS(=O)(=O)c1ccc(OC)cc1	none (no result: Casp6 inh)
O=C(NC1Cc2ccccc2C1)[C@@H]1[C@@H](CO)[C@@H]2Cn3c(ccc(-c4ccccc4F)c3=O)[C@H]1N2	none (no result: NSD2 inh, UCH37 DUB inh)
O=C(COc1cccc2cccnc12)N1CCc2ccccc21	FGF22 binding 43
O=C(O)COn1c(-c2ccccc2)nc2ccc([N+](=O)[O-])cc21	Casp6 inh 43
O=C(C[C@@H]1CC[C@H]2[C@@H](COC[C@H](O)CN2C(=O)c2cnccn2)O1)NCc1ccccc1	none (no result: NSD2 inh, UCH37 DUB inh)
